Calls of active or inactive are those of the source. The rule behind the calls is not given here.
Assays:
[1] = biological target: T1, D(4) dopamine receptor (Homo sapiens, UniProt P21917); assay: Antagonist activity at human D4 receptor expressed in CHOK1 cells assessed as inhibition of dopamine-induced beta-arrestin recruitment measured after 90 mins by luminescence assay; format: cell-based; conditions: read-out: IC50
T1 sequence (P21917 whole entry): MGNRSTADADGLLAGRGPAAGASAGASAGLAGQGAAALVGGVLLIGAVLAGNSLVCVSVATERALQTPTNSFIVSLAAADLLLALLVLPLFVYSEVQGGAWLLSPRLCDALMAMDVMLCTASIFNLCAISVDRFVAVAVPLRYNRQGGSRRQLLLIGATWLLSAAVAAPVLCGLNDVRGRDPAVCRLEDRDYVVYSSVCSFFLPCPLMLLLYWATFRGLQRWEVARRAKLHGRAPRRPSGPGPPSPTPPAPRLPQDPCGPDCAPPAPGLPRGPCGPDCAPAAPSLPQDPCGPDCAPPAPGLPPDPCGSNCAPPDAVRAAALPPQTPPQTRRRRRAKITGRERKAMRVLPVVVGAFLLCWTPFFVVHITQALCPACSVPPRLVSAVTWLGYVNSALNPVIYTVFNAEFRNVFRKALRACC

[2] = biological target: T1, D(4) dopamine receptor; assay: Displacement of [3H](R)-(+)-7-OH-DPAT from human D4.4 receptor expressed in HEK293 cell membranes measured after 90 mins by scintillation counting method
How it was run: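 HEK293 cells stably expressing human D4.4R; membranes used fresh in 50 mM Tris, 10 mM MgCl2, 1 mM EDTA, pH 7.4. 60 μg protein/well with 3 nM [3H]-(R)-(+)-7-OH-DPAT (final), half-log dilutions in 30% DMSO, in triplicate. 90 min at room temperature, then GF/B filtration. Nonspecific binding with 10 μM (+)-butaclamol.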

[3] = biological target: T2, D(4) dopamine receptor (Homo sapiens) (UniProt P21917); assay: Agonist activity at human D4 receptor expressed in CHOK1 cells assessed as induction of beta-arrestin recruitment measured after 90 mins by luminescence assay relative to control; format: cell-based
T2 sequence (whole entry): T1 sequence (P21917 whole entry)
How it was run: (§1)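 PathHunter enzyme-complementation assay in CHO-K1 cells stably expressing human D2R long isoform, D3R or D4R, seeded overnight in Ham's F12/10% FBS. Compounds were diluted in PBS with 0.2 μM sodium metabisulfite and applied at multiple concentrations for 90 min at 37 °C. Detection reagent was added for 45–60 min at room temperature, then luminescence was read. Values are % of maximal dopamine response, from nonlinear regression of triplicate runs, mean ± SEM, n = 3–4.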

[4] = biological target: T1, D(4) dopamine receptor; assay: Displacement of [3H]N-methylspiperone from human D4.4 receptor expressed in HEK293 cell membranes measured after 60 mins by scintillation counting method
How it was run: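 Frozen HEK293 membranes stably expressing human D4.4R (30 μg/well) in EBSS-bicarbonate buffer, pH 7.4, were incubated with 0.4 nM [3H]N-methylspiperone and half-log compound dilutions (30% DMSO vehicle) for 60 min at room temperature. Nonspecific binding was defined by 10 μM (+)-butaclamol. Samples were filtered on GF/B filters and counted by scintillation.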

[5] = biological target: T1, D(4) dopamine receptor; assay: Agonist activity at human D4 receptor expressed in CHOK1 cells assessed as inhibition of forskolin-induced cAMP accumulation measured after 30 mins by Eu-cAMP tracer based TR-FRET assay; format: functional, cell-based
How it was run: (§2)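 LANCE Ultra TR-FRET cAMP assay in CHO-K1 cells stably expressing human D2R long isoform or D4R. Cells were plated in HBSS/5 mM HEPES/0.2 μM metabisulfite, then immediately given compound plus forskolin (10 μM final) for 30 min at room temperature. Eu-cAMP tracer and ULight-anti-cAMP were added for 2 h in the dark. Values are % of maximal dopamine signal, nonlinear regression of triplicate runs, n = 3–4.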

[6] = biological target: T3, D(2) dopamine receptor (Homo sapiens, UniProt P14416); assay: Antagonist activity at human D2L receptor expressed in CHOK1 cells assessed as suppression of dopamine-induced inhibition of forskolin-stimulated cAMP accumulation measured after 30 mins by Eu-cAMP tracer based TR-FRET assay relative to dopamine; format: cell-based; conditions: 0.5 h
[7] = biological target: T4, D(3) dopamine receptor (Homo sapiens, UniProt P35462); assay: Agonist activity at human D3 receptor expressed in CHOK1 cells assessed as induction of beta-arrestin recruitment measured after 90 mins by luminescence assay relative to control; format: cell-based; how it was run: as §1
[8] = biological target: T2, D(4) dopamine receptor (Homo sapiens); assay: Agonist activity at human D4 receptor expressed in CHOK1 cells assessed as inhibition of forskolin-induced cAMP accumulation measured after 30 mins by Eu-cAMP tracer based TR-FRET assay relative to dopamine; format: functional, cell-based; how it was run: as §2
[9] = biological target: T2, D(4) dopamine receptor (Homo sapiens); assay: Antagonist activity at human D4 receptor expressed in CHOK1 cells assessed as suppression of dopamine-induced inhibition of forskolin-stimulated cAMP accumulation measured after 30 mins by Eu-cAMP tracer based TR-FRET assay relative to dopamine; format: functional, cell-based; set-up: concentration or dose not given beside the values
[10] = biological target: T3, D(2) dopamine receptor; assay: Agonist activity at human D2L receptor expressed in CHOK1 cells assessed as induction of beta-arrestin recruitment measured after 90 mins by luminescence assay relative to control; format: cell-based
How it was run: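 PathHunter enzyme-complementation assay in CHO-K1 cells stably expressing human D2R long isoform, seeded 2625 cells/well and incubated overnight. Compounds diluted in PBS with 0.2 μM sodium metabisulfite, tested at multiple concentrations, 90 min at 37 °C. Detection reagent then 45–60 min at room temperature, luminescence read. Normalized to maximal dopamine response. Nonlinear regression of triplicate runs, n = 3–4.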

[11] = biological target: T1, D(4) dopamine receptor; assay: Agonist activity at human D4 receptor expressed in CHOK1 cells assessed as induction of beta-arrestin recruitment measured after 90 mins by luminescence assay; format: cell-based; how it was run: as §1
[12] = biological target: T1, D(4) dopamine receptor; assay: Antagonist activity at human D4 receptor expressed in CHOK1 cells assessed as suppression of dopamine-induced inhibition of forskolin-stimulated cAMP accumulation measured after 30 mins by Eu-cAMP tracer based TR-FRET assay; format: functional, cell-based
[13] = biological target: T4, D(3) dopamine receptor; assay: Antagonist activity at human D3 receptor expressed in CHOK1 cells assessed as inhibition of dopamine-induced beta-arrestin recruitment measured after 90 mins by luminescence assay relative to control; format: cell-based
How it was run: (§3)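 Antagonist-mode PathHunter β-arrestin assay in CHO-K1 cells stably expressing human D2R long isoform or D3R, seeded overnight. Compound dilutions in PBS with 0.2 μM metabisulfite were co-incubated with an EC80 dopamine concentration for 90 min at 37 °C. Detection reagent was added for 45–60 min at room temperature, then luminescence was read. Values are % of dopamine EC80 response, from nonlinear regression of triplicate runs, n = 3–4.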

[14] = biological target: T2, D(4) dopamine receptor (Homo sapiens); assay: Antagonist activity at human D4 receptor expressed in CHOK1 cells assessed as inhibition of dopamine-induced beta-arrestin recruitment measured after 90 mins by luminescence assay relative to control; format: cell-based; set-up: concentration or dose not given beside the values
[15] = biological target: T3, D(2) dopamine receptor; assay: Agonist activity at human D2L receptor expressed in CHOK1 cells assessed as inhibition of forskolin-induced cAMP accumulation measured after 30 mins by Eu-cAMP tracer based TR-FRET assay relative to dopamine; format: cell-based; conditions: 0.5 h
[16] = biological target: T3, D(2) dopamine receptor; assay: Antagonist activity at human D2L receptor expressed in CHOK1 cells assessed as inhibition of dopamine-induced beta-arrestin recruitment measured after 90 mins by luminescence assay; format: cell-based; how it was run: as §3
[17] = biological target: T4, D(3) dopamine receptor; assay: Displacement of [3H]N-methylspiperone from human D3 receptor expressed in HEK293 cell membranes measured after 60 mins by scintillation counting method
How it was run: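 HEK293 cells stably expressing human D3R; membranes in EBSS buffer pH 7.4, stored at −80 °C. 20 μg protein/well with 0.4 nM [3H]N-methylspiperone (final), half-log dilutions in 30% DMSO, in triplicate. 60 min at room temperature, then GF/B filtration. Nonspecific binding with 10 μM (+)-butaclamol.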

[18] = biological target: T4, D(3) dopamine receptor; assay: Antagonist activity at human D3 receptor expressed in CHOK1 cells assessed as inhibition of dopamine-induced beta-arrestin recruitment measured after 90 mins by luminescence assay; format: cell-based; how it was run: as §3
[19] = biological target: T3, D(2) dopamine receptor; assay: Agonist activity at human D2L receptor expressed in CHOK1 cells assessed as induction of beta-arrestin recruitment measured after 90 mins by luminescence assay; format: cell-based; how it was run: as §1
[20] = biological target: T3, D(2) dopamine receptor; assay: Agonist activity at human D2L receptor expressed in CHOK1 cells assessed as inhibition of forskolin-induced cAMP accumulation measured after 30 mins by Eu-cAMP tracer based TR-FRET assay; format: cell-based; how it was run: as §2
[21] = biological target: T3, D(2) dopamine receptor; assay: Antagonist activity at human D2L receptor expressed in CHOK1 cells assessed as inhibition of dopamine-induced beta-arrestin recruitment measured after 90 mins by luminescence assay relative to control; format: cell-based; how it was run: as §3
[22] = biological target: T4, D(3) dopamine receptor; assay: Agonist activity at human D3 receptor expressed in CHOK1 cells assessed as induction of beta-arrestin recruitment measured after 90 mins by luminescence assay; format: cell-based; how it was run: as §1
[23] = biological target: D(1B) dopamine receptor (Homo sapiens) (UniProt P21918); assay: Antagonist activity at D5 receptor (unknown origin) stably expressed in CHOK1 cells assessed as inhibition of dopamine-induced beta-arrestin recruitment measured after 90 mins by luminescence assay; format: cell-based
[24] = biological target: D(1A) dopamine receptor (Homo sapiens) (UniProt P21728); assay: Antagonist activity at D1 receptor (unknown origin) stably expressed in CHOK1 cells assessed as inhibition of dopamine-induced beta-arrestin recruitment measured after 90 mins by luminescence assay; format: cell-based
[25] = biological target: D(1B) dopamine receptor (Homo sapiens) (UniProt P21918); assay: Agonist activity at D5 receptor (unknown origin) stably expressed in CHOK1 cells assessed as induction of beta-arrestin recruitment measured after 90 mins by luminescence assay; format: cell-based
[26] = biological target: D(1A) dopamine receptor (Homo sapiens) (UniProt P21728); assay: Agonist activity at D1 receptor (unknown origin) stably expressed in CHOK1 cells assessed as induction of beta-arrestin recruitment measured after 90 mins by luminescence assay; format: cell-based
[27] = biological target: T4, D(3) dopamine receptor; assay: Displacement of [3H](R)-(+)-7-OH-DPAT from human D3 receptor expressed in HEK293 cell membranes measured after 90 mins by scintillation counting method
How it was run: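 Fresh HEK293 hD3R membranes (40 μg/well) in 50 mM Tris, 10 mM MgCl2, 1 mM EDTA, pH 7.4 were incubated with 0.5 nM [3H]-(R)-(+)-7-OH-DPAT and half-log compound dilutions in 30% DMSO for 90 min at room temperature. Nonspecific binding was defined with 10 μM (+)-butaclamol. Samples were filtered on PEI-soaked GF/B filters and counted by scintillation.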

T3 sequence (P14416 whole entry): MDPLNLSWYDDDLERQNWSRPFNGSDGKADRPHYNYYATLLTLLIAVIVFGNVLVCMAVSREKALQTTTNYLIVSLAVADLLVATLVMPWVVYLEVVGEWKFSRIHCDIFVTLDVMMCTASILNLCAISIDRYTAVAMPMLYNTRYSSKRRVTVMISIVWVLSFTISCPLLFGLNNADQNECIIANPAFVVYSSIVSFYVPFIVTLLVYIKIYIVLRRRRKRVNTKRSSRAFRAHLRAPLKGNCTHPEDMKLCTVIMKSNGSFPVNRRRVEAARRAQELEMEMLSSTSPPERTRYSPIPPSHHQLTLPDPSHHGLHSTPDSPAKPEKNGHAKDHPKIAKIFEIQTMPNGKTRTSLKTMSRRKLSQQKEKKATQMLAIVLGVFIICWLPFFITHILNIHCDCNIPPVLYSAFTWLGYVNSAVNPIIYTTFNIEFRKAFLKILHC
T4 sequence (P35462 whole entry): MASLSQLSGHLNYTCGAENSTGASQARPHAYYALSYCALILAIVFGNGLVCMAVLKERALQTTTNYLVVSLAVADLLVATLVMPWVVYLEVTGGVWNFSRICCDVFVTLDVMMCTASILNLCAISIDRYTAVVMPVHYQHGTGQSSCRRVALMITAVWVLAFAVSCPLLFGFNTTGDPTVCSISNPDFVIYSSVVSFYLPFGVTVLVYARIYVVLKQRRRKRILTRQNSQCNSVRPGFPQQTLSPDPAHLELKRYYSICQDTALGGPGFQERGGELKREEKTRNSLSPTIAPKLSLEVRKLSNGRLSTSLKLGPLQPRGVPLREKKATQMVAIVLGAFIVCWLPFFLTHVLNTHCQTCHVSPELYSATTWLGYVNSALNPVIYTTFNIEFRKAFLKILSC
D(1B) dopamine receptor (Homo sapiens), sequence (P21918 whole entry): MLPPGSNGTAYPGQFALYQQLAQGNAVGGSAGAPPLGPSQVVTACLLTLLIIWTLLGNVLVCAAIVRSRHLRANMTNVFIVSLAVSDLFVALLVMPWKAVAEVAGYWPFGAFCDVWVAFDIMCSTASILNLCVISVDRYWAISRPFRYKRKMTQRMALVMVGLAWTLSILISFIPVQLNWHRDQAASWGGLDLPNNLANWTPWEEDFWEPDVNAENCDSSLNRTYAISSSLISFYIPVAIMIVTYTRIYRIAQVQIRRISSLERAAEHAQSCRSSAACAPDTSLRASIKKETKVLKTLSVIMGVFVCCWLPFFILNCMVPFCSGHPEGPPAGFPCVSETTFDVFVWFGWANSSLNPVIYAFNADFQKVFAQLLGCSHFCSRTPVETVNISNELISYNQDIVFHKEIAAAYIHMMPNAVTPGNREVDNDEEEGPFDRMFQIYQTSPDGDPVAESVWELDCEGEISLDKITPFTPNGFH
D(1A) dopamine receptor (Homo sapiens), sequence (P21728 whole entry): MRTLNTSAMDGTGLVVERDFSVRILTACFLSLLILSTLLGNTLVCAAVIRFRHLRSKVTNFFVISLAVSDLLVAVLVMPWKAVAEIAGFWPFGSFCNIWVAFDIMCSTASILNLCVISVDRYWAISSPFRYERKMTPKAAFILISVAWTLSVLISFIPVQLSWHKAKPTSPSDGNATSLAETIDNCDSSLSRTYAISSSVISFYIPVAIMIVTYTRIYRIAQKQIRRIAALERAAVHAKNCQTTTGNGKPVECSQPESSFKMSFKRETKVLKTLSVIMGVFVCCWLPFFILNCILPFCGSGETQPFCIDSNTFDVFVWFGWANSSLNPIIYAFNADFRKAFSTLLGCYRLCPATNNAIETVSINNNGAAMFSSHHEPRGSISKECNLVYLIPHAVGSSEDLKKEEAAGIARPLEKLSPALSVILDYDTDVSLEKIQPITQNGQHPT

Structure (SMILES)	IC50 [1] [nM]	Ki [2] [nM]	Emax [3] [%]	Ki [4] [nM]	EC50 ([5]; read-out: EC50) [nM]	inhibition (INH) [6] [%]	Emax [7] [%]	Emax [8] [%]	inhibition [9] [%]	Emax [10] [%]	EC50 ([11]; read-out: EC50) [nM]	IC50 [12] [nM]	inhibition [13]	inhibition [14] [%]	Emax [15] [%]	IC50 [16]	EC50 [5]	EC50 [11]	Ki [17] [nM]	IC50 [18]	other results
CCc1cccc(NC(=O)CN2CCN(c3ccccn3)CC2)c1	370	2.23	26.2	67.9	28.7	88	44.7	58	58.4	18.7	133	1310	100%	59.7	18.8	–	–	–	–	–	–
O=C(CN1CCN(c2ccc(Cl)cn2)CC1)Nc1cncnc1	> 100000	–	–	> 50000	–	76.2	–	–	–	–	–	> 100000	–	–	–	Not Active	Not Active	Not Active	> 50000	Not Active	EC50 [19]: Not Active; EC50 [20]: Not Active; INH [21]: Not Active; EC50 [22]: Not Active
Cc1cccc(NC(=O)CN2CCN(c3ccccn3)CC2)c1	313	1.89	30.7	212	3.6	–	49.4	64.2	43.2	23.9	394	82.7	inactive	78.9	19	–	–	–	> 10000	–	inhibition [23]: inactive; inhibition [24]: inactive; Activity [25]: inactive; Activity [26]: inactive; IC50 ([18]; read-out: IC50): > 100000 nM; Ki [27]: 6480 nM; EC50 ([22]; read-out: EC50): 6350 nM
O=C(CN1CCN(c2ccc(Cl)cn2)CC1)Nc1cccnc1	23400	–	–	5000	–	100	–	–	–	–	–	40000	–	–	–	Not Active	Not Active	Not Active	> 50000	Not Active	EC50 [19]: Not Active; EC50 [20]: Not Active; INH [21]: Not Active; EC50 [22]: Not Active
O=C(CN1CCN(c2ccccn2)CC1)Nc1cccnc1	25800	–	19	6410	1080	100	–	47.3	100	21.3	2660	86500	–	100	38.6	Not Active	–	–	> 50000	Not Active	EC50 ([22]; read-out: EC50): 2800 nM
